Source: PubChem BioAssay (several laboratories)
CSN inh – inhibitors of CSN-mediated cullin deneddylation, primary screen, biochemical, fluorescence polarization, uHTS; Purified CSN, SCF-Nedd8-OG deneddylation; 0.38% of 360,000 active; COP9 signalosome complex subunit 5 (Homo sapiens), Q92905; inhibition, % at 12.5 µM;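 active = pattern-corrected inhibition above about 35%, with an unprinted fluorescence ratio check between 0.5 and 1.5, limit read from the data, passing the limit was not always enough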;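 also: 0% = enzyme with substrate and 100% = substrate without enzyme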
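test system = HEK293T-derived human Csn5 enzyme | amount = 0.24 nM Csn5 enzyme, final concentration | medium = Tris/NaCl/DTT buffer, pH 7.5 | schedule = 90 min reaction at room temperature | signal = FP | evaluation = inhibition of Csn5 cleavage, % | compound dosing = single dose of 12.5 µM compound with 0.25% DMSO | probe or stimulus = 10 nM SCFSkp2-Nedd8OG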
HNF4A DNA FP – change in binding of human HNF4A to DNA, primary screen, biochemical, fluorescence polarization, FITC-DNA; Hepatocyte nuclear factor 4-alpha (Homo sapiens), P41235; 1 h; activity change, % at 10 µM; 0.3% of 360,000 active; in the data active = activity change above about 30%, passing the limit was not always enough
Target sequence (P41235 whole entry, looked up): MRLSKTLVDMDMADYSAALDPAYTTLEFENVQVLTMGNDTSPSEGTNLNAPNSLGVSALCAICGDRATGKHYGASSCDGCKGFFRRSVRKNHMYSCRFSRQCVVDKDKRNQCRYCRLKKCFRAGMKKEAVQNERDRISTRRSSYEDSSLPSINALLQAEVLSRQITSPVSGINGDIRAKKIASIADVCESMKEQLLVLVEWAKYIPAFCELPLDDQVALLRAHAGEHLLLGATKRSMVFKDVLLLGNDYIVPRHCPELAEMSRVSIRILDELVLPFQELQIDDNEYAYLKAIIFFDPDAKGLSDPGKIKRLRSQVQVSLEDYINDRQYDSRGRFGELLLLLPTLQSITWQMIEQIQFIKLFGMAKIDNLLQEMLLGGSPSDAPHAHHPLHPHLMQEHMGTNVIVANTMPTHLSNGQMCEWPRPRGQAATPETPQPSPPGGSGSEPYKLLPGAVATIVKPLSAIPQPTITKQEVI
ASAP1 GAP inh – inhibitors of human ASAP1 ArfGAP activity, primary screen, biochemical, fluorescence polarization. Arf-GAP with SH3 domain, ANK repeat and PH domain-containing protein 1 (Homo sapiens), …. ASAP1-stimulated ARF1 GTP hydrolysis, GDP FP detection. inhibition, % at 16.5 µM. 0.19% of 360,000 active. AID 624377, 2012; in the data active = inhibition above about 25%;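 also: 0% = vehicle with enzyme and substrate and 100% = no enzyme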
ARFGAP1 inh – inhibitors of rat ARFGAP1 GAP activity, primary screen, biochemical, fluorescence polarization, GDP tracer. 0.26% of 360,000 active. inhibition, % at 16.5 µM. Arfgap1-stimulated ARF1 GTP hydrolysis, GDP FP detection. ADP-ribosylation factor GTPase-activating protein 1 (Rattus norvegicus), Q62848;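 active = inhibition above a per-plate limit, mean inhibition of low control wells plus 3 SD, cut at about 25% in these data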;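 also: 0% = DMSO wells with enzyme and 100% = wells lacking Arfgap1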
Target sequence (Q62848 1-136 limits assumed): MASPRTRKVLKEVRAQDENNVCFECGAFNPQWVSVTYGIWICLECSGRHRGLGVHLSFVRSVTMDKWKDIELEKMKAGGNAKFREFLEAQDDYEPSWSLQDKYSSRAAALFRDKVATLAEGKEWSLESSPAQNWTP
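Material: rat Arfgap1 GAP domain (His6, aa 1-136), purified enzyme. Also added: human ARF1(Δ1-17)-GTP substrate. Compound dosing: 16.5 µM single point, 1.26% DMSO. Timing: enzyme reaction 120 min at 25 °C after 20 min preincubation. Signal: GDP detection by fluorescence polarization. Read-out basis: percent inhibition of GAP-stimulated GDP formation, scaled between DMSO and no-Arfgap1 medians.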
ASAP1 inh confirm – ASAP1 GAP activity inhibitors, confirmation, biochemical, fluorescence polarization, human, triplicate; shares compounds with ASAP1 GAP inh; ASAP1-stimulated Arf1 GTPase, GDP fluorescence polarization; 37% of 620 active; inhibition, % at 16.5 µM;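 active = mean inhibition over triplicates exceeds the hit threshold derived for the earlier primary screening run, cut at about 25% in these data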
The depositor's hits bear a star; . = not tested or not shown. Sampled rows, rich in hits. Any-hit rate of the full collection: about 0.95%.

SMILES | CSN inh | HNF4A DNA FP | ASAP1 GAP inh | ARFGAP1 inh | ASAP1 inh confirm
Nc1ccc(Oc2cccc(Oc3ccc(N)cc3)c2)cc1 | 0.2 | -25.2 | 28.1* | 15.2 | 16.3
CCNC(=O)c1ccc(CSc2nc3ccccc3s2)cc1 | 0.5 | -1.3 | 27.1* | 12.3 | 7.6
CCC(C)N1CCN(S(=O)(=O)Cc2ccccc2)CC1 (stereo not drawn) | -0.9 | -0.8 | 11.0 | -3.3 | .
Nc1nc2c(ncn2[C@@H]2O[C@H](C(=O)NCCCN3CCCC3=O)[C@@H](O)[C@H]2O)c(=O)[nH]1 | . | . | 3.2 | 2.1 | .
COc1cccc(NC(=O)C2(C)CCN2Cc2ccc(OC)c3ccccc23)c1 (stereo not drawn) | -0.3 | 4.7 | 28.7* | 24.3 | 4.0
CN1CCN(c2ccc(NC(=O)c3ccc(-c4cccc([N+](=O)[O-])c4)o3)cc2)CC1 | -1.2 | 1.6 | 31.4* | 17.1 | 106.2*
O=C(O)c1ccc(NC2=C/C(=N/S(=O)(=O)c3cccs3)c3ccccc3C2=O)cc1 | 20.4 | 2.5 | 10.8 | -10.2 | .
C[C@H]1[C@@H]2C[C@@]3(O[C@H](c4ccc(C(F)(F)F)cc4)N=C3C[C@@H]1c1ccccc1)N(Cc1ccncc1)C2=O | . | . | 5.6 | 5.7 | .
O=C(NC1CC1)c1ccc(NC(=O)C2CCCCC2)cc1 | -4.8 | 4.3 | 1.7 | 0.2 | .
CCC(=O)Nc1nc(CC(=O)Nc2ccccc2OC)cs1 | 0.8 | -0.2 | 10.3 | -1.4 | .
CN(C)c1ccc(-c2[nH][nH]c(=O)c2NC(=O)c2ccc3ccccc3n2)cc1 | 3.0 | -1.9 | 36.2* | -6.7 | 0.0
CCOc1ccc(C(=O)N2CCN(Cc3ccccc3)CC2)cc1OCC | -1.4 | 1.1 | -11.5 | -8.1 | .
COc1ccc(C2CC(c3ccccc3)=NN2c2ccc(N)cc2)cc1 (stereo not drawn) | -5.1 | 18.8 | 11.9 | -1.3 | .
CCN(C(=O)CSc1nc2ccc([N+](=O)[O-])cc2s1)c1c(N)n(Cc2ccccc2)c(=O)[nH]c1=O | 0.2 | 0.0 | 7.0 | -12.4 | .
Cc1cc(C)c(N=Cc2c(O)c3ccccc3oc2=O)c(C)c1 | -1.2 | 3.2 | -1.2 | -6.6 | .
Cc1cc(C)n(C(=O)CCCn2nc(C)c([N+](=O)[O-])c2C)n1 | -6.6 | -0.1 | -10.3 | -1.6 | .
O=C(CNC(=O)c1ccccc1O)N/N=C/c1cc(Br)ccc1OC(=O)/C=C/c1ccco1 | . | . | 26.0* | 21.3 | 18.9
COc1ccc(C(=O)NCC2CCN(C(=O)C(=O)c3cc4ccccc4o3)CC2)c(OC)c1 | . | . | -6.1 | 11.4 | .
CC(Oc1ccc(Cl)cc1Cl)c1nc(-c2ccc(NC(=O)c3ccncc3)cc2)no1 (stereo not drawn) | 6.1 | 3.5 | 24.9* | 4.1 | 8.2
O=C(CSc1nc2ccc(Nc3nc(N4CCOCC4)nc(N4CCOCC4)n3)cc2s1)N1CCOCC1 | -6.4 | -0.6 | 25.4* | 12.0 | 45.5*
O=C(O)C1[C@H]2C(=O)N(Cc3cccs3)C[C@]23C=C[C@H]1O3 (stereo partly drawn) | -2.9 | -1.4 | 24.8* | -4.2 | 3.5
CC(C)c1ccc([C@@H]2O[C@H](CCc3ccccc3)Cc3[nH][nH]c(=O)c32)cc1 | -3.3 | -1.4 | 28.4* | 8.9 | 7.4
COc1cccc(NC(=O)CN(C)C(=O)c2ccc(N3CCCCC3)c([N+](=O)[O-])c2)c1 | -2.5 | -5.9 | 25.2* | 7.4 | 4.0
CC(C)[C@@H](C(=O)N1CCCC1)N1C(=O)N2CCc3c([nH]c4ccccc34)[C@@]2(C)C1=O | 0.5 | 1.3 | -2.4 | 0.2 | .
CCOc1ccc(/C=c2\sc3nc(-c4ccco4)nn3c2=O)cc1OCC | 23.6 | -14.7 | 1.1 | 6.6 | .
SMILES | CSN inh | HNF4A DNA FP | ASAP1 GAP inh | ARFGAP1 inh | ASAP1 inh confirm
Cc1ccc2nc(SCC(=O)Nc3ccc(F)cc3F)[nH]c2c1 | 5.5 | -0.2 | 27.4* | 6.0 | 5.0
CCOC(=O)Nc1ccc2c(c1)C(=NO)c1ccccc1-2 | 0.1 | 2.3 | 27.6* | 12.2 | 20.9
COc1ccc(O)c(C(=O)c2cc(SCC(=O)O)c3nc4sc5c(c4c(=O)n3c2)CCCC5)c1 | 24.5 | -26.4 | 7.3 | 5.8 | .
COc1ccc(-n2nnc3c(=O)n(CC(=O)Nc4ccc5c(c4)OCCO5)cnc32)cc1OC | 9.1 | -0.9 | 108.3* | 12.6 | 72.9*
O=C(Nc1ccc2oc(=O)ccc2c1)c1ccc(-c2ccc(Cl)cc2)o1 | -13.5 | -2.1 | 48.4* | 6.6 | 68.6*
Cn1c(C(=O)Nc2ccccc2)cc2sccc21 | 4.3 | 0.9 | 30.6* | 14.1 | 9.6
CC(C)=CCn1c2ccc(NC(=O)Nc3cccnc3)cc2c(=O)n1C | -0.9 | 0.7 | 24.8* | 7.2 | 6.3
COc1ccccc1CNC(=O)C1CC2Cn3c(nc4cc(C)c(C)cc43)C2N1C (stereo not drawn) | 4.4 | -3.1 | -8.4 | 0.0 | .
CC(=O)Nc1ccc(N2C(=O)CSC2c2c(F)cccc2Cl)cc1 (stereo not drawn) | 0.7 | -0.8 | 27.1* | -12.0 | -1.9
CCOc1ccc2[nH]c(C(=O)N/N=C/c3ccccc3OC)cc2c1 | 3.0 | 2.5 | 29.8* | 9.6 | 27.7*
CCOC(=O)c1[nH]c(C)c(C(=O)Nc2ccc(C)c(C)c2)c1C | -0.8 | 1.0 | 26.4* | -9.6 | 2.0
Cc1cc(OCC(=O)Nc2ccc(N3CCCC3)cc2)cc(C)c1Cl | 0.1 | 5.0 | 24.8* | 1.4 | 7.2
CCN1C(=O)/C(=C\C=C\c2ccccc2[N+](=O)[O-])SC1=S | -1.1 | 5.2 | 6.4 | 0.6 | .
CN1OC[C@@H]2CN(C(=O)C3CCCCC3)[C@H](c3ccc(N4CCCCC4)cc3)C[C@@H]21 | . | . | -4.3 | -12.4 | .
Cn1c(N)c(C(C[N+](=O)[O-])c2ccccc2Cl)c(=O)n(C)c1=O (stereo not drawn) | 7.1 | -0.4 | 56.2* | 10.9 | 3.7
CCOC(=O)Nc1ccc2c(c1)C(=NNC(N)=S)c1ccccc1-2 | -2.0 | -2.3 | 26.8* | 8.2 | 11.5
Cc1ccc(S(=O)(=O)N2CCCc3nc(-c4ccc(Br)cc4)ccc32)cc1 | . | . | 3.4 | 3.7 | .
Cc1ccc(S(=O)(=O)Nc2ccc(NC(=O)c3cccs3)cc2)cc1 | 3.9 | -5.3 | 24.7* | 5.9 | 7.3
Cc1c(C(=O)Oc2ccc(-c3cnc4ccccc4n3)cc2)cccc1[N+](=O)[O-] | 0.9 | -1.2 | 25.1* | -2.3 | 12.9
Cc1sc2nc3c(SC(C)C(=O)O)cc(C(=O)c4ccccc4O)cn3c(=O)c2c1C (stereo not drawn) | 2.1 | 4.6 | -1.4 | -10.2 | .
CSc1cccc(NC(N)=S)c1 | 11.6 | 0.3 | 5.8 | -1.1 | .
CN(C(=O)CSc1nncn1C)C1CCCN(Cc2ccccc2F)C1 (stereo not drawn) | 2.9 | -2.0 | 30.6* | 15.4 | 1.1
